Screening results as filed in PubChem BioAssay.
Only some compounds are listed: those with a hit (about 2.7% of all), similar ones and a draw of the others.
V1aR counter – counter-screen for oxytocin receptor agonists: human V1a receptor agonists. CHO-V1R cells, Fluo-8 calcium fluorescence, agonist mode; 0% DMSO, 100% 3 nM vasopressin. activation, % at 3 µM. AID 2797. actives 0.25% (n = 320,000). P37288;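 active means activation above the mean activation of all tested compounds plus 3 SD, per screening run, cut at about 20% in these data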;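 further: signal is peak over basal fluorescence ratio across a 100 second FLIPR read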
Target sequence (P37288 whole entry, looked up): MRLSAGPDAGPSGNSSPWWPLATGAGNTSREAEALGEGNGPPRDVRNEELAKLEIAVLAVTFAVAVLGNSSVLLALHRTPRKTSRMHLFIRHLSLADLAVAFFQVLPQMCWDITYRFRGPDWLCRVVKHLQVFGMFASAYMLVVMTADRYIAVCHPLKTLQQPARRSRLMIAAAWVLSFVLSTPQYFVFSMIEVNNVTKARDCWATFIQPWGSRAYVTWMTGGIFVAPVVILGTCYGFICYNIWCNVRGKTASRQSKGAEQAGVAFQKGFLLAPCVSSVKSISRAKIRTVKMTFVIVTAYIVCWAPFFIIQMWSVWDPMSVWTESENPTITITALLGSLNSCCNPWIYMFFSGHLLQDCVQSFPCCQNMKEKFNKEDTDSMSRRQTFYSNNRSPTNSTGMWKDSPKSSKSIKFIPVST
OX1R antag-1 – OX1R (human) antagonism. O43613. OX1R-expressing cells, FRET antagonist read-out. inhibition, % at 6.6 µM. actives 1.8% (n = 330,000); in the data active means inhibition mostly above about 38%, no sharp cut-off; inactive means mostly below about 40%
OX1R antag-2 – blocks the human orexin 1 receptor; O43613; CHO/OX1R cells, Fluo-8 calcium fluorescence, orexin A; inhibition, % at 5 µM; actives 0.43% (n = 330,000);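 active means inhibition above its plate's threshold, mean inhibition of all tested compounds on the plate plus 3 SD, cut at about 37% in these data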
OXTR potentiator – potentiates the human oxytocin receptor response | actives 0.061% (n = 320,000) | activation, % at 3 µM | CHO-OTR cells, Fluo-8 calcium fluorescence, potentiator mode; 0% = oxytocin EC15, 100% = EC100;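 active means activation above that plate's cutoff, the mean activation of tested compounds plus 3 SD, cut at about 6.6% in these data, passing the limit was not always enough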
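Assay system: CHO-OTR cells, human receptor / Also added: oxytocin at about EC15, sub-maximal agonist stimulus / Dosing: single dose, 3.0 µM nominal final compound concentration / Incubation: 6 min pre-incubation, 100 s read / Technique: Fluo-8 calcium dye fluorescence / Read-out: % activation vs EC15 and EC100 oxytocin / Benchmarks: EC15 oxytocin low, 75 nM oxytocin high / Replicates: singlicate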
OXTR ag – activates the human oxytocin receptor; CHO-OTR cells, Fluo-8 calcium fluorescence; normalized: DMSO 0%, oxytocin 100%; activation, % at 3 µM; actives 0.32% (n = 320,000); P30559;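 active means activation above the mean of all tested compounds plus 3 SD, cutoff set per screening run, cut at about 20% in these data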;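 further: peak over basal fluorescence ratio from a 100 s FLIPR kinetic read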
CHO parental Ca – signal in parental CHO cells, OX1R antagonist counter-screen; actives 0.63% (n = 330,000); parental CHO-K1, ATP-induced calcium, Fluo-8 fluorescence; inhibition, % at 5.6 µM; AID 463079;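 active means inhibition above that plate's mean sample inhibition plus 3 SD, cut at about 26% in these data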
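Test system: untransfected parental CHO cell line; also added: ATP stimulus; dosing: 5.6 µM, single dose; signal: calcium-sensitive Fluo-8 fluorescence; measure: percent inhibition of ATP-evoked calcium rise, normalized to controls; benchmarks: low control ATP plus DMSO, high control DMSO only; replication: one well per compound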
Each line names hits and unclear results; the compound was inactive in the other large screens.

N#CCC(=O)N/N=C/c1cc(-c2ccccc2)n(-c2ccc(Cl)cc2)c1-c1ccccc1	OX1R antag-1 104
Cc1ccc(S(=O)(=O)NC(C)(C)CSc2nnc(Nc3ccccc3)s2)cc1	OX1R antag-2 49.5, CHO parental Ca 53.0
O=C(C1=C(O)C(=O)N(CCN2CCOCC2)C1c1ccccn1)c1cccs1 (stereo unspecified)	OX1R antag-1 58.9
COC(=O)CSC1=C(C#N)C(c2ccc3c(c2)OCO3)C2=C(CCCC2=O)N1 (stereo unspecified)	none
OC(c1cc(-c2ccc(C(F)(F)F)cc2)nc(C(F)(F)F)c1)C1CCCCN1 (stereo unspecified)	V1aR counter 26.2, OXTR ag 22.6
CC(C)(C)c1ccc(OCC(=O)N(c2ccccn2)C2CCCCC2)cc1	CHO parental Ca 52
C=CCN1C(=O)S/C(=C/c2ccc(Sc3nc4ccccc4[nH]3)o2)C1=O	OX1R antag-2 47
Cc1cccn2c(=O)c3cc(C(=O)NCCN4CCOCC4)c(=N)n(CCCN4CCOCC4)c3nc12	OX1R antag-1 52
c1ccc(CC2CCN(C(c3cccs3)c3nnnn3C3CCCC3)CC2)cc1 (stereo unspecified)	none
O=S1(=O)N(Cc2ccccc2F)CCCN1Cc1c(F)cccc1Cl	CHO parental Ca 66.4
Fc1ccccc1CN1CCCN(C(=S)Nc2cccc(Cl)c2)C1	CHO parental Ca 40
COCCCn1c(=NC(=O)c2ccccc2)c(C#N)cc2c(=O)n3cccc(C)c3nc21	OX1R antag-1 55
CC1CC(C)CN(C(=O)COC(=O)COc2ccccc2C#N)C1 (stereo unspecified)	none
O=C(Nc1nc2ccccc2s1)c1ccc(Cl)s1	OX1R antag-1 43
CCCC1=NN2C(=N)/C(=C\c3cc(C)n(Cc4ccccc4)c3C)C(=O)N=C2S1	V1aR counter 43.4, OX1R antag-2 104.3, OXTR ag 48.1, CHO parental Ca 86.5
C[n+]1ccc(/C=N/Nc2nc(Cl)c(C#N)c(Cl)c2Cl)cc1	OX1R antag-1 54.2
CN(CCOc1ccccc1)C(=O)c1cc([N+](=O)[O-])ccc1N1CCOCC1	none
CSc1ccc(/C=C2\CCn3c2nc2cc(C(=O)O)ccc2c3=O)cc1	none
CC(=O)Nc1cccc(N/C(N)=N/c2nc(C)cc(C)n2)c1	none
COc1ccc(Cl)cc1NC(=O)COC(=O)/C=C/c1c(C)nn(C2CCS(=O)(=O)C2)c1Cl (stereo unspecified)	CHO parental Ca 44
Cc1cc(C(=O)CSc2nnc(N)s2)c(C)n1Cc1cccs1	none
COc1ccc(/C=N/NC(=O)c2cc(-c3ccccc3)nc3ccccc23)c(OC)c1	OX1R antag-1 42
CSCC[C@H](NC(=O)c1ccc(OCC2CCCO2)cc1)c1nc2ccccc2[nH]1 (stereo partly specified)	none
O=C1c2ccccc2C(=O)c2c1ncn2-c1ccccc1	OX1R antag-1 63.9
COc1ccc2cc(C[C@@H]3CC[C@@H](CO)O3)ccc2c1	none (no result: V1aR counter, OXTR potentiator, OXTR ag)
O=C(NCCS(=O)(=O)N1CCCCCC1)c1ccccc1	none
C/C(=N\Nc1nc2ccccc2nc1C)c1ccccc1O	OX1R antag-1 64.1
Cc1nc(Cc2nnc(SC(C)C(=O)Nc3cccc(C#N)c3)o2)cs1 (stereo unspecified)	none
O=C(CSc1nc2ccccc2c(=O)n1NC(=O)Cc1ccccc1)NCc1ccccc1	OX1R antag-1 46
COc1ccc(OC)c(/C=N\NC(=O)c2cc3c(ccc4ccccc43)o2)c1	OX1R antag-1 73
CCc1nnc(NC(=O)c2oc3ccccc3c2COC(C)C)s1	none
Cc1nnc(N/N=C/c2ccc(-c3ccccc3F)o2)n1N	OX1R antag-1 57
O=c1nc(N2CCCC2)nc(N2CCCC2)[nH]1	none
CC(C)CN(C)Cc1c(C(=O)N2CCc3ccccc3C2)nc2ccc(Cl)cn12	none
N#Cc1nc(-c2ccc(OCc3ccc(Cl)cc3)cc2)oc1NCc1cccnc1	none
CNc1nc(SCC(=O)Nc2ccc(Cl)c(Cl)c2)nc(N2CCOCC2)n1	none
O=C(NCc1cccnc1)c1cccn2c(=O)c3sccc3nc12	OX1R antag-1 61
O=C(NNC(=S)NC(=O)c1ccc(Br)cc1)c1ccc([N+](=O)[O-])cc1	V1aR counter 62.5, OXTR ag 64.2
CC1CN(C(=S)NC(=O)c2ccc([N+](=O)[O-])cc2)CC(C)O1 (stereo unspecified)	OX1R antag-1 119.5
O=C(CSc1nnc2ccc(-c3cccnc3)nn12)Nc1ccc(F)cc1	none
CCOc1ccc2nc(SCC(=O)Nc3ccc4[nH]c(=O)[nH]c4c3)[nH]c2c1	none
CCC(=O)c1ccc(OCC(=O)OCC(=O)N(CCC#N)c2ccc3c(c2)OCCO3)cc1	CHO parental Ca 44
Cc1nc2cc(NC(=O)Nc3cccc4ccccc34)ccc2n1C	none
COc1ccc(OC[C@@H](O)CNC(=O)c2cccc3c2C(=O)c2ccc(Cl)cc2S3(=O)=O)cc1	OX1R antag-1 42.5
Nc1ncnc(Sc2ccc(Cl)cc2)c1[N+](=O)[O-]	none
C#CCN1C=C(C(=O)OCC)C(C)N(Cc2ccccc2I)S1(=O)=O (stereo unspecified)	none (no result: V1aR counter, OXTR potentiator, OXTR ag)
O=C(CN1C(=O)NC2(CCCC2)C1=O)N1CCN(S(=O)(=O)c2ccc(Cl)c(C(F)(F)F)c2)CC1	none
N#CC1(NC(=O)COC(=O)c2ccccc2[N+](=O)[O-])CCCCC1	none
O=C(CNC(=O)[C@@H]1Cc2ccccc2CN1)Nc1ccc2c(c1)OCCO2	none
O=C(O)c1cccc(COc2cccc3ccccc23)c1	none
CCC1(c2ccc(F)cc2)NC(=O)N(CC(=O)N2CC(=O)Nc3ccccc32)C1=O (stereo unspecified)	none
CC(=O)c1cccc(NC(=O)C2CCCN(S(=O)(=O)c3cccc4cccnc34)C2)c1 (stereo unspecified)	OX1R antag-1 55
CCCn1c(=O)c(C(=O)NNC(=O)c2ccccc2Cl)c(O)c2ccccc21	V1aR counter 30, OXTR ag 40
COC(=O)C(Cc1ccc(OC(=O)c2ccc(Cl)cc2)cc1)N1Cc2ccccc2C1=O (stereo unspecified)	OX1R antag-2 41, CHO parental Ca 53
Cc1ccc(-c2nc3cccnc3o2)cc1NC(=O)COc1ccc(Cl)cc1C	none
O=C(N/N=C\c1cn(-c2ccccc2)nc1-c1ccccc1)c1ccc2c(c1)OCO2	OX1R antag-1 77
O=C(NCc1cccc(F)c1)C1CCC(=O)N(CC2CCCCC2)C1 (stereo unspecified)	none
CCOC(=O)c1nn(-c2ccc(C)c(Cl)c2)c(=O)c(C#N)c1C	none
CSc1nc(N)nc(SCC(=O)Nc2cccc(F)c2)c1C#N	CHO parental Ca 62
O=C(Oc1ccc[nH]c1=O)c1cc([N+](=O)[O-])cc([N+](=O)[O-])c1	OX1R antag-1 68.5
